Shown are actives, neighbours in structure and some others; about 3.1% of the full set was active somewhere.
KCNQ1 inh = inhibitors of human KCNQ1 potassium channel; CHO-K1 KCNQ1, FluxOR thallium flux fluorescence; stronger effect = higher value; hit rate 1.3% among 310,000; B-score at 10 µM; P51787; AID 2642;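 active = compounds whose thallium flux B-score, printed positive for inhibition, exceeds three library SD while starting fluorescence stays within three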;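 also: channel opened by potassium depolarization with thallium stimulus after 20 min compound exposure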
KCNK3 inh = human KCNK3 channel inhibition, primary screen; hit rate 0.84% among 340,000; CHO-KCNK3 thallium flux, FluxOR fluorescence; stronger effect = lower value; AID 602410; B-score at 10 µM;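 active = B-score under library mean minus 4 SD, starting fluorescence ratio at most library mean plus 5 SD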;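 also: more negative B-score means stronger inhibition of thallium flux through KCNK3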
Target sequence (O14649 whole entry, looked up): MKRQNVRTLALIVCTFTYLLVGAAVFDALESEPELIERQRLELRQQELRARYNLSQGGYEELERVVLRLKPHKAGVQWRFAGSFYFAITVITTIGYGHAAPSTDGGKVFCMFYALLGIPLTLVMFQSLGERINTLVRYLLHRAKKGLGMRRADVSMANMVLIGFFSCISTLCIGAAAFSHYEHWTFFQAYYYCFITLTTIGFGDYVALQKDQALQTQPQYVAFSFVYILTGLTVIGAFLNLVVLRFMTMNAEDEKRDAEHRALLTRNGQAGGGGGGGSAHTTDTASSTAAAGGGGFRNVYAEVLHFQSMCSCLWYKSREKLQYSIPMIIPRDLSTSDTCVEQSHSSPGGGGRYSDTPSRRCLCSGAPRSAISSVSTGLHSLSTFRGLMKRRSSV
KCNQ1 act = potentiators or activators of human KCNQ1 potassium channel; hit rate 0.35% among 310,000; CHO-K1 KCNQ1, thallium flux FluxOR fluorescence; stronger effect = higher value; AID 2648; B-score at 10 µM; P51787;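 active = fluorescence ratio B-score, a plate-corrected score, at least three library SD, with initial intensity B-score within 5 SD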
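Assay system: CHO-K1 cells stably expressing KCNQ1. Medium: assay buffer for compound exposure, DMSO matched across wells. Timing: 37 °C overnight plating, 90-min dark dye load, 20-min compound pretreatment. Signal: kinetic FluxOR fluorescence, 10 s baseline plus 110 s post-stimulus.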
KCNK9 inh = human KCNK9 channel inhibition; Q9NPC2; HEK293 KCNK9, FluxOR thallium flux fluorescence; stronger effect = lower value; B-score at 10 µM; AID 488922; hit rate 1.2% among 310,000;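 active = ratio B-score over 3 SD below the library mean, with starting fluorescence within 5 SD of its mean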;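 also: negative B-score means less thallium flux so channel inhibition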
hERG rescue = hERG (human) protection from proarrhythmic block | Q12809 | activation (rescue from dofetilide block), less the hit threshold, % at 10 µM | hit rate 0.51% among 310,000 | CHO-hERG, FluxOR thallium flux, dofetilide IC70 present;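 active = activation above the mean of controls blocked by dofetilide plus 5 SD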;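 also: thallium influx through hERG after potassium depolarization seen as dye fluorescence rise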
Active calls of the source: *; i = inactive; · = no result given.

SMILES	KCNQ1 inh	KCNK3 inh	KCNQ1 act	KCNK9 inh	hERG rescue
CC(C)[C@H](NC(=O)c1ccccc1F)C(=O)OCCN1C(=O)c2ccccc2C1=O	·	i	·	·	·
CCCC(=O)Nc1sc(-c2ccccc2)c(-c2ccccc2)c1C(=O)O	i	i	i	i	-8
Cc1nc2c(C(=O)N3CCCC3)cnn2c(C)c1Cc1c(F)cccc1Cl	i	i	i	i	-11
COc1ccc(CN(CCC(c2ccc(F)cc2)C2CCOC(C)(C)C2)C(=O)c2ccco2)cc1 (stereo unspecified)	i	i	i	-11*	-26
COC(=O)C1=C(C)OC(N)=C(C#N)C1c1ccccc1 (stereo unspecified)	i	i	i	i	-1
CC(C)CC(C(=O)Nc1cccc(O)c1)N1C(=O)c2ccccc2C1=O (stereo unspecified)	i	i	i	i	-2
O=C(O)C1CCN(C(=O)CSc2nc3ccccc3s2)CC1	i	i	i	i	-8
O=C(Nc1ccc(Cl)cc1)N1CCC(c2nc(-c3cccs3)no2)CC1	6*	i	i	i	-12
c1ccc(C(c2ccccc2)N2CCN(C(c3ccccn3)c3nnnn3C3CCCC3)CC2)cc1 (stereo unspecified)	i	i	i	-15*	-13
COc1ccc(N(C)S(=O)(=O)c2cccc(C(=O)OC(C(=O)Nc3cc(C)cc(C)c3)c3ccccc3)c2)cc1 (stereo unspecified)	i	i	i	i	-10
Cc1ccc2nc(C)cc(C(=O)N/N=C/c3ccncc3)c2c1	i	i	i	i	-2
CCc1ccc(NC(=O)CCS(=O)(=O)c2ccc(Cl)cc2)cc1	i	i	i	i	-3
CCOC(=O)c1c(C)n(-c2ccc(C)cc2)c2c(C(C(C)=O)C(=O)O)c(Br)c(O)c(O)c12 (stereo unspecified)	i	i	i	i	-10
S=C(Nc1ccc(Cl)cc1)c1nc2ccccc2s1	i	i	29*	i	27*
Cn1cc(C(=O)NCc2ccc(Cl)cc2)c(=O)c2cc(S(=O)(=O)N3CCOCC3)ccc21	i	i	i	i	-6
Fc1ccc(C(c2ccc(F)cc2)N2CCN(C/C=C/c3ccccc3)CC2)cc1	8*	i	i	i	-16
CCN(c1cccc(C)c1)S(=O)(=O)c1c(C)[nH]c(=O)[nH]c1=O	i	i	i	i	1
CCOC(=O)CSc1cc(CSc2ccccc2)nc(-c2ccccc2)n1	i	i	i	-6.7*	-8
Cc1ccccc1NC(=O)NC1(C(=O)N2CCN(C)CC2)CCCCC1	i	i	i	i	-8
CCOCCc1nnc(NC(=O)C2CCN(C(=O)c3ccco3)CC2)s1	i	i	i	i	-7
Cc1cccc(CSC(Nc2ccc(F)cc2)=C(C#N)C#N)c1	8*	i	i	i	-19
CCCN(CCC)Cc1c(C(=O)N/N=C/C(C)=C\c2ccco2)nnn1-c1nonc1N	i	i	16*	i	-14
CCN1C[C@@H]2[C@@H]3C(=O)N(C)C(=O)[C@@H]3[C@](Cc3ccccc3)(C1=O)N2C(=O)c1ccccc1	·	i	·	·	·
C=CC[C@H](CC(=O)OC(C)(C)C)C(=O)OC[C@@H]1CCCN1C(=O)[C@H](CC=C)CC(=O)N[C@H](CO)Cc1ccccc1	·	i	·	·	·
O=C(CCCCCNC(=O)N1CCn2c1nc1ccccc12)NCCc1ccccc1	i	i	i	i	-4
SMILES	KCNQ1 inh	KCNK3 inh	KCNQ1 act	KCNK9 inh	hERG rescue
COc1ccccc1C(=O)NNC(=O)C(=O)Nc1cccc(Cl)c1C	i	i	94*	i	65*
O=C(Nc1nnc(-c2ccco2)o1)C1CC1	i	i	i	i	-10
O=C1C=CC(=O)c2c(O)c(N3CCN(CCO)CC3)c(Cl)c(O)c21	·	-11*	·	·	·
CCCNC(=O)C1(S(=O)(=O)c2ccccc2)CC=CC1	i	i	i	i	-1
Cc1cc(Cl)ccc1OCC(=O)NNC(=O)C1CCN(c2ncnc3sc(C)c(C)c23)CC1	·	-9.9*	·	·	·
C/C(=N/NC(=S)Nc1cccc(C)c1)c1cccc([N+](=O)[O-])c1	i	i	10*	i	0
CCOC(=O)c1cnn(-c2nc(SC)nc3sc4c(c23)CCC4)c1N	i	i	i	-7.8*	-14
